# From PubChem BioAssay
# Activity calls are given as the source filed them.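 Rule for the calls, unless noted: active = viability loss from added drug above about 55%, and viability with drug at most 40%, in both replicates (limit read from the data, passing the limit was not always enough); inconclusive = both conditions met in only one replicate; inactive = neither replicate meets both conditions.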
# Key:
# [1] = SK-BR-3 cell growth inhibitors, pilot screen, 24 h, human (AID 572;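 active = viability at or below 10% of carrier control in both of two separate runs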;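 note: compound exposure lasted between 18 and 24 h rather than exactly 24 h; 100% = carrier-treated control wells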); settings: SK-BR-3 viability, CellTiter-Glo luminescence, at 10 µM, stronger effect = lower value
# [2] = HUVEC growth inhibition – cell-based, human, primary screen (AID 575;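 active = viability at or below 30% in both replicate assays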;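 note: 100% = median of untreated cell wells with 0.1% DMSO on each plate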); settings: HUVEC proliferation, CellTiter-Glo luminescence, 72 h; at 10 µM; stronger effect = lower value
# Summary of the method: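 Assay system: Primary human umbilical vein endothelial cells | Quantity: 1250 cells per well | Medium: Supplemented EBM, 2% fetal bovine serum | Detection: CellTiter-Glo luminescence measuring cellular ATP | Read-out: % viability vs DMSO wells | Plate: Collagen-coated 384-well format | Times: 72 h exposure, 37 °C, 5% CO2, 30 min RT equilibration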
# [3] = growth inhibitors of H69AR lung tumor, primary screen, human, duplicate replicates (AID 580;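 active = viability at or under a set limit in both replicates, limit being median viability minus 3 SD, cut at about 48% in these data, passing the limit was not always enough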;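 note: 100% = mean luminescence of untreated wells and 0% = no signal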); settings: H69AR lung tumor cells viability, ATP luminescence, 72 h; at 10 µM; stronger effect = lower value
# [4] = reversal of MRP1-mediated doxorubicin resistance, pilot screen, H69AR cells, doxorubicin co-treatment (AID 601); settings: CellTiter-Glo, 72 h, at 10 µM; for differential viability (reversal): stronger effect = higher value
# [5] = 384-well plate pilot, post-Golgi transport modulator project, inhibition of yeast transport mutant growth (AID 636; in the data active = inhibition above about 31%); settings: absorbance 615 nm, about 18 h, stronger effect = higher value
# [6] = growth suppression of yeast trafficking mutant, preliminary HTS, modulators of trafficking downstream of Golgi apparatus project, 1536-format plate, OD 615 nm (AID 637; in the data active = inhibition above about 30%); settings: yeast transport mutant growth, absorbance 615 nm, 18 h; stronger effect = higher value
# [7] = H69AR cells + 2 uM doxorubicin, measured here: viability with 2 uM doxorubicin, stronger effect = lower value
# [8] = H69AR cells, compound alone cytotoxicity
Compound,viability [1],viability [2],viability [3],differential viability (reversal) ([4]; H69AR cells + 2 uM doxorubicin),"viability [4, 7] [%]","viability [4, 8] [%]",inhibition [5],inhibition [6]
Cc1noc(C)c1CSc1nnc2scc(-c3ccc(Cl)cc3)n12,88% (inactive),113% (inactive),91.6% (inactive),4.96% (inactive),86.7,91.6,-8.63% (inactive),1.13% (inactive)
CCOC(=O)Cn1nnc(-c2ccc(SC)cc2)n1,96% (inactive),100% (inactive),98% (inactive),5.72% (inactive),92.3,98,-8.38% (inactive),-4.36% (inactive)
O=C(COC(=O)c1cccc(S(=O)(=O)N2CCc3ccccc32)c1)NC1CCS(=O)(=O)C1 (stereo unspecified),90% (inactive),114% (inactive),102% (inactive),0.47% (inactive),101,102,-4.05% (inactive),-7.64% (inactive)
COc1cccc(C(=O)NC2=NCCS2)c1,109% (inactive),100% (inactive),96.7% (inactive),12.1% (inactive),84.6,96.7,-4.11% (inactive),0.32% (inactive)
Cc1cc(C)n2nc(SCC(=O)N(C)Cc3ccccc3)nc2n1,109% (inactive),107% (inactive),81.7% (inactive),-20.2% (inactive),102,81.7,-6.85% (inactive),1.82% (inactive)
NC(CO)C(=O)NNCc1ccc(O)c(O)c1O (stereo unspecified),97% (inactive),82.9% (inactive),98.7% (inactive),8.12% (inactive),90.5,98.7,-3.51% (inactive),-2.67% (inactive)
CCOC(=O)Cc1cc(=O)n2[nH]c(C)c(-c3ccc(OC)cc3)c2n1,103% (inactive),56.1% (inactive),92.6% (inactive),9.51% (inactive),83.1,92.6,-4.34% (inactive),-1% (inactive)
Cc1nn(-c2nc3ccccc3[nH]2)c(N)c1-c1ccccc1,97% (inactive),62.5% (inactive),41.3% (active),-27.6% (inactive),68.9,41.3,11.6% (inactive),2.7% (inactive)
Cc1nc2ccc(F)cc2cc1C(=O)NCC1CCCO1 (stereo unspecified),89% (inactive),90.3% (inactive),85.2% (inactive),-12.1% (inactive),97.3,85.2,-8.9% (inactive),3.27% (inactive)
COc1cc(C(=O)OC(C)CN2CCCC2)cc(OC)c1OC (stereo unspecified),99% (inactive),98.1% (inactive),108% (inactive),11.5% (inactive),97,108,-3.65% (inactive),0.55% (inactive)
O=S(=O)(c1ccc2c(c1)OCCO2)N1CCN(Cc2ccc3c(c2)OCO3)CC1,112% (inactive),105% (inactive),88.4% (inactive),-6.71% (inactive),95.1,88.4,-3.24% (inactive),1.09% (inactive)
Clc1ccccc1CN1CCc2sccc2C1,95% (inactive),78.2% (inactive),99% (inactive),19.9% (inactive),79.1,99,1.95% (inactive),8.17% (inactive)
O=C(Nc1ccc2c(c1)OCO2)N1CCN(c2ncccn2)CC1,126% (inactive),106% (inactive),85.5% (inactive),-22.1% (inactive),108,85.5,-8.49% (inactive),-1.64% (inactive)
Cn1c(=O)c2c(nc(NCCCO)n2Cc2cccc(Br)c2)n(C)c1=O,91% (inactive),104% (inactive),85.7% (inactive),0.26% (inactive),85.4,85.7,-5.73% (inactive),3.64% (inactive)
Clc1cccc(-c2nnc3sc(-c4ccccc4)nn23)c1,86% (inactive),124% (inactive),89.5% (inactive),-3.02% (inactive),92.6,89.5,-0.27% (inactive),-4% (inactive)
COC(=O)Cc1c(C)nc2nc[nH]n2c1=O,88% (inactive),93% (inactive),105% (inactive),9.79% (inactive),95.3,105,-4.73% (inactive),-2.91% (inactive)
CC(=O)Nc1nc(=S)ss1,135% (inactive),103% (inactive),87.5% (inactive),-8.28% (inactive),95.7,87.5,-1.3% (inactive),-0.33% (inactive)
O=C(c1csc2ccccc12)n1cccn1,117% (inactive),89.7% (inactive),93% (inactive),6.73% (inactive),86.3,93,-12.3% (inactive),-1.29% (inactive)
COc1ccc2cc(C#N)c(N3CCN(Cc4nnnn4CCC(C)C)CC3)nc2c1,89% (inactive),64.5% (inactive),79.4% (inactive),8.18% (inactive),71.2,79.4,-2.93% (inactive),2.73% (inactive)

Compound,viability [1],viability [2],viability [3],differential viability (reversal) ([4]; H69AR cells + 2 uM doxorubicin),"viability [4, 7] [%]","viability [4, 8] [%]",inhibition [5],inhibition [6]
Cc1ccc(-c2ccc(SCC(=O)Nc3nonc3C)nn2)cc1,94% (inactive),81.8% (inactive),88.8% (inactive),-4.68% (inactive),93.5,88.8,-7.57% (inactive),-0.55% (inactive)
OC(CCN1CCCCC1)(c1ccccc1)c1ccccc1,95% (inactive),92.7% (inactive),84.1% (inactive),0.38% (inactive),83.7,84.1,-2.21% (inactive),0% (inactive)
CC(C)(C)NCC(O)COc1cccc2c1C[C@H](O)[C@H](O)C2 (stereo partly specified),82% (inactive),85.3% (inactive),97.1% (inactive),4.26% (inactive),92.8,97.1,2.86% (inactive),1.83% (inactive)
COc1ccc(OC)c(NS(=O)(=O)Cc2ccccc2)c1,63% (inactive),102% (inactive),97.5% (inactive),-14.4% (inactive),112,97.5,-7.81% (inactive),1.64% (inactive)
O=C(CSc1nnc(-c2ccccn2)n1Cc1ccccc1)N1CCCC1,109% (inactive),104% (inactive),98.8% (inactive),10.9% (inactive),87.9,98.8,-8.67% (inactive),-6% (inactive)
COCCn1c(-c2ccco2)nc2nc3ccccc3nc21,99.5% (inactive),99.1% (inactive),77.3% (inactive),-2.21% (inactive),79.6,77.3,-8.27% (inactive),3.28% (inactive)
C/C(=N\O)C(=O)C(CN1CCCCC1)CN1CCCCC1,116% (inactive),95.6% (inactive),8.43% (active),5.9% (inactive),2.52,8.43,1.95% (inactive),-7% (inactive)
COc1nc(-c2ccc(Cl)cc2)ccc1-c1noc(-c2ccncc2)n1,109% (inactive),103% (inactive),82.4% (inactive),1.99% (inactive),80.4,82.4,-6.99% (inactive),-7.64% (inactive)
Cc1nnc2c3ccccc3c(-c3ccccc3)nn12,88% (inactive),100% (inactive),68.1% (inactive),42.8% (inactive),25.3,68.1,-6.49% (inactive),3.27% (inactive)
Cc1cc(C(=O)Nc2c(F)cc(F)cc2Br)no1,99% (inactive),91.9% (inactive),98.2% (inactive),-0.16% (inactive),98.4,98.2,-6.16% (inactive),4.03% (inactive)
CCSc1nc(O)c(C2OC(=O)c3c2ccc(OC)c3OC)c(=O)n1-c1ccccc1 (stereo unspecified),129% (inactive),94.5% (inactive),96.5% (inactive),11.4% (inactive),85.1,96.5,-9.45% (inactive),4.35% (inactive)
CCN(CC)S(=O)(=O)c1cccc(-c2nnc(SCCOc3ccccc3C)o2)c1,75% (inactive),89% (inactive),87.9% (inactive),18.7% (inactive),69.3,87.9,-2.6% (inactive),8.36% (inactive)
COc1ccc(-c2nsc(SCC(=O)Nc3cc(C)on3)n2)cc1,79% (inactive),79.4% (inactive),84.8% (inactive),-5.36% (inactive),90.2,84.8,-5.07% (inactive),3.09% (inactive)
COc1cc(SC)ccc1C(=O)Nc1ccccc1C#N,75% (inactive),79.6% (inactive),70.5% (inactive),-25.8% (inactive),96.3,70.5,-7.4% (inactive),0.91% (inactive)
CCOC(=O)N1CCC(NC(=O)Cn2ncc3c4ccccc4n(C)c3c2=O)CC1,114% (inactive),116% (inactive),97.5% (inactive),-7.6% (inactive),105,97.5,-7.43% (inactive),-3.27% (inactive)
N#CCC(=O)Nc1ncn(Cc2ccccc2Cl)n1,95% (inactive),105% (inactive),95.2% (inactive),-10.4% (inactive),106,95.2,-4.52% (inactive),3.82% (inactive)
O=C(CSc1nc(N2CCCCC2)nc(N2CCCCC2)n1)Nc1nccs1,123% (inactive),85.4% (inactive),77.3% (inactive),4.8% (inactive),72.5,77.3,-2.21% (inactive),-7.21% (inactive)
CC(C)Oc1ccc2c(=O)c(-c3ccccc3)coc2c1,121% (inactive),87% (inactive),89.7% (inactive),6.81% (inactive),82.8,89.7,-1.04% (inactive),-0.17% (inactive)
